Assay results from ChEMBL document CHEMBL4359917, “Design, synthesis, and biological evaluation of novel benzodiazepine derivatives as anticancer agents through inhibition of tubulin polymerization in vitro and in vivo” (Eur J Med Chem, 2019).
Calls of active or inactive are those of the source. No cut-off for these calls is given here.

Experiments:
A549 [1] = assay: Induction of apoptosis in human A549 cells assessed as necrotic cells at 10 nM after 48 hrs by annexin V-FITC/propidium iodide staining based flow cytometry (reference value: 0.03 %); assay type: functional
Procedure, shortened: (§1)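 A549 cells treated at 1, 5 or 10 nM for 24 or 48 h, then analysed by flow cytometry. Quadrants: upper left necrotic, upper right late apoptotic, bottom left live, bottom right early apoptotic. Three experiments; representative results shown.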

A549 [2] = assay: Cell cycle arrest in human A549 cells assessed as increase in cell accumulation at G2/M phase at 1 to 10 nM by RNase/propidium iodide staining based flow cytometry analysis; assay type: functional; conditions: TDE = time-dependent effect
A549 [3] = assay: Induction of apoptosis in human A549 cells assessed as live cells at 1 nM after 24 hrs by annexin V-FITC/propidium iodide staining based flow cytometry (reference value: 99.75 %); assay type: functional; procedure, shortened: as §1
HeLa = assay: Antiproliferative activity against human HeLa cells assessed as cell growth inhibition measured after 48 hrs by MTT assay; assay type: functional, cell-based
Procedure, shortened: (§2)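 Cancer cell lines exposed to compounds for 48 h; viability read by MTT assay. IC50 reported as mean ± SD from at least three independent experiments.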

A549 [4] = assay: Induction of apoptosis in human A549 cells assessed as late apoptotic cells at 10 nM after 24 hrs by annexin V-FITC/propidium iodide staining based flow cytometry (reference value: 0.02 %); assay type: functional; procedure, shortened: as §1
A549 [5] = assay: Induction of apoptosis in human A549 cells assessed as necrotic cells at 1 nM after 24 hrs by annexin V-FITC/propidium iodide staining based flow cytometry (reference value: 0.03 %); assay type: functional; procedure, shortened: as §1
HepG2 = assay: Antiproliferative activity against human HepG2 cells assessed as cell growth inhibition measured after 48 hrs by MTT assay; assay type: functional, cell-based; conditions: HepG2, 48 h; procedure, shortened: as §2
A549 [6] = assay: Antiproliferative activity against human A549 cells assessed as cell growth inhibition measured after 48 hrs by MTT assay; assay type: functional, cell-based; conditions: A549, 48 h; procedure, shortened: as §2
A549 [7] = assay: Induction of apoptosis in human A549 cells assessed as early apoptotic cells at 1 nM after 24 hrs by annexin V-FITC/propidium iodide staining based flow cytometry (reference value: 0.19 %); assay type: functional; procedure, shortened: as §1
[8] = Metabolic stability in Sprague-Dawley rat liver microsomes assessed as parent compound remaining after 60 mins in presence of NADPH by HPLC-UV-MS analysis; assay type: ADME, Microsome; conditions: read-out: Stability
Procedure, shortened: (§3)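 Compound incubated with rat liver microsomes in buffer containing an NADPH regenerating system. Percentage of parent remaining was determined at time points up to 180 min, and half-life was derived.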

A549 [9] = assay: Induction of apoptosis in human A549 cells assessed as late apoptotic cells at 5 nM after 48 hrs by annexin V-FITC/propidium iodide staining based flow cytometry (reference value: 0.02 %); assay type: functional; procedure, shortened: as §1
[10] = Metabolic stability in Sprague-Dawley rat liver microsomes assessed as parent compound remaining after 90 mins in presence of NADPH by HPLC-UV-MS analysis; assay type: ADME, Microsome; conditions: read-out: Stability; procedure, shortened: as §3
[11] = Metabolic stability in Sprague-Dawley rat liver microsomes assessed as parent compound remaining after 30 mins in presence of NADPH by HPLC-UV-MS analysis; assay type: ADME, Microsome; conditions: read-out: Stability; procedure, shortened: as §3
A549 [12] = assay: Disruption of microtubule organization in human A549 cells assessed as microtubule spindle shrunk at 1 to 10 nM measured after 24 hrs by immunofluorescence laser confocal microscopy analysis; assay type: functional, cell-based
Procedure, shortened: (§4)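 A549 cells plated in confocal dishes and exposed to DMSO or compound at 1, 5 or 10 nM for 24 h. Cells were fixed, immunostained for microtubules and imaged by laser confocal microscopy. Performed three times.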

Tubulin (Sus scrofa) = Tubulin (Sus scrofa) (UniProt P02554+P02550); assay: (§5) Inhibition of porcine brain tubulin polymerization assessed as decrease in fluorescence intensity measured every 60 sec for 90 mins in presence of GTP by DAPI staining based fluorescence assay
Chain of Tubulin (Sus scrofa) (P02550 whole entry, looked up): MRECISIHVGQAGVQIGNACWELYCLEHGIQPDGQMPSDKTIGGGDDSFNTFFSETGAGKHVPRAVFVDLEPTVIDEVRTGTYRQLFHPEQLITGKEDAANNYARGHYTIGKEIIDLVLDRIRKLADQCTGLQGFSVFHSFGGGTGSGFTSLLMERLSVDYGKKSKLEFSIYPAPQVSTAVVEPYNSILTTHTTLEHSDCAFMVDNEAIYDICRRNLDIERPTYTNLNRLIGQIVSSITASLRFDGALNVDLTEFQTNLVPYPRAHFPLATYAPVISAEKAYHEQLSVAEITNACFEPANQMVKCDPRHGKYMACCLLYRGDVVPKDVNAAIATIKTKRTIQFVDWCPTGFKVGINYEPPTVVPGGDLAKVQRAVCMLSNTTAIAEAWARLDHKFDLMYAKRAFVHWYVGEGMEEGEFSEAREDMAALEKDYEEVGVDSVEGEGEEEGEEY
Chain of Tubulin (Sus scrofa) (P02554 whole entry, looked up): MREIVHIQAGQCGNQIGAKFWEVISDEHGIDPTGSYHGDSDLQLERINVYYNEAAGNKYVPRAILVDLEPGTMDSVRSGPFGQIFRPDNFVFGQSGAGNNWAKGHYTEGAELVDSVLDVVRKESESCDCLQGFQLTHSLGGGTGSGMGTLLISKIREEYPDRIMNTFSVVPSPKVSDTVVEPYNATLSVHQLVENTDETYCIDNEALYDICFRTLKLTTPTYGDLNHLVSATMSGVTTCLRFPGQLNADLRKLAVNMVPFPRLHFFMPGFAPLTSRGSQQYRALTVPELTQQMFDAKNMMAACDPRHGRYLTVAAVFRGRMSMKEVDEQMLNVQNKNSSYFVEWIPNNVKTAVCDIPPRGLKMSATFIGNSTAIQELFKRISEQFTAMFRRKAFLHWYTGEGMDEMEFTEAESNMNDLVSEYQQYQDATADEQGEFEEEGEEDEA
Procedure, shortened: (§6)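 Purified unpolymerised tubulin in reaction buffer incubated at 37 °C without or with compound at 0.75-7.5 µM. Polymerisation was followed as a rise in fluorescence intensity, and IC50 was derived. Performed three times.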

Tubulin = Tubulin (Sus scrofa, UniProt P02554+P02550); assay: as §5; procedure, shortened: as §6
A549 [13] = assay: Induction of apoptosis in human A549 cells assessed as live cells at 5 nM after 24 hrs by annexin V-FITC/propidium iodide staining based flow cytometry (reference value: 99.75 %); assay type: functional; procedure, shortened: as §1
A549 [14] = assay: Induction of apoptosis in human A549 cells assessed as necrotic cells at 10 nM after 24 hrs by annexin V-FITC/propidium iodide staining based flow cytometry (reference value: 0.03 %); assay type: functional; procedure, shortened: as §1
A549 [15] = assay: Disruption of microtubule organization in human A549 cells assessed as appearance of dotted disorder formations at 10 nM measured after 24 hrs by immunofluorescence laser confocal microscopy analysis; assay type: functional, cell-based; procedure, shortened: as §4
MDA-MB-231 = assay: Antiproliferative activity against human MDA-MB-231 cells assessed as cell growth inhibition measured after 48 hrs by MTT assay; assay type: functional, cell-based; conditions: MDA-MB-231, 48 h; procedure, shortened: as §2
A549 [16] = assay: Induction of apoptosis in human A549 cells assessed as late apoptotic cells at 1 nM after 24 hrs by annexin V-FITC/propidium iodide staining based flow cytometry (reference value: 0.02 %); assay type: functional; procedure, shortened: as §1
in vitro = conditions: Sprague-Dawley, rat, liver microsomes
[17] = Metabolic stability in Sprague-Dawley rat liver microsomes assessed as parent compound remaining after 120 mins in presence of NADPH by HPLC-UV-MS analysis; assay type: ADME, Microsome; conditions: read-out: Stability; procedure, shortened: as §3
A549 [18] = assay: Induction of apoptosis in human A549 cells assessed as late apoptotic cells at 5 nM after 24 hrs by annexin V-FITC/propidium iodide staining based flow cytometry (reference value: 0.02 %); assay type: functional; procedure, shortened: as §1
A549 [19] = assay: Induction of apoptosis in human A549 cells assessed as necrotic cells at 5 nM after 48 hrs by annexin V-FITC/propidium iodide staining based flow cytometry (reference value: 0.03 %); assay type: functional; procedure, shortened: as §1
[20] = Half-life in Sprague-Dawley rat liver microsomes in presence of NADPH by HPLC-UV-MS analysis; assay type: ADME, Microsome; procedure, shortened: as §3
A549 [21] = assay: Induction of apoptosis in human A549 cells assessed as live cells at 1 nM after 48 hrs by annexin V-FITC/propidium iodide staining based flow cytometry (reference value: 99.75 %); assay type: functional; procedure, shortened: as §1
A549 [22] = assay: Induction of apoptosis in human A549 cells assessed as early apoptotic cells at 5 nM after 48 hrs by annexin V-FITC/propidium iodide staining based flow cytometry (reference value: 0.19 %); assay type: functional; procedure, shortened: as §1
A549 [23] = assay: Induction of apoptosis in human A549 cells assessed as late apoptotic cells at 10 nM after 48 hrs by annexin V-FITC/propidium iodide staining based flow cytometry (reference value: 0.02 %); assay type: functional; procedure, shortened: as §1
A549 [24] = assay: Induction of apoptosis in human A549 cells assessed as early apoptotic cells at 1 nM after 48 hrs by annexin V-FITC/propidium iodide staining based flow cytometry (reference value: 0.19 %); assay type: functional; procedure, shortened: as §1
A549 [25] = assay: Induction of apoptosis in human A549 cells assessed as late apoptotic cells at 1 nM after 48 hrs by annexin V-FITC/propidium iodide staining based flow cytometry (reference value: 0.02 %); assay type: functional; procedure, shortened: as §1
HCT-116 = assay: Antiproliferative activity against human HCT116 cells assessed as cell growth inhibition measured after 48 hrs by MTT assay; assay type: functional, cell-based; conditions: HCT-116, 48 h; procedure, shortened: as §2
A549 [26] = assay: Induction of apoptosis in human A549 cells assessed as necrotic cells at 1 nM after 48 hrs by annexin V-FITC/propidium iodide staining based flow cytometry (reference value: 0.03 %); assay type: functional; procedure, shortened: as §1

With COc1ccc2c(c1O)NC(=O)CN=C2c1cc(OC)c(OC)c([Se]C)c1 the Activity (A549 [1]) was 3.61%, the Activity (A549 [2]) was “Tde” and the Activity (A549 [3]) was 94.08%. It also gave an IC50 (HeLa) of 8.3 nM, an Activity (A549 [4]) of 0.13% and an Activity (A549 [5]) of 0.04%. The IC50 (HepG2) was 12.6 nM, the IC50 (A549 [6]) was 5.82 nM and the Activity (A549 [7]) was 5.71%. The remaining at 1 h [8] was 86.3%, the Activity (A549 [9]) was 11.71% and the remaining at 1.5 h [10] was 75.9%. The remaining at 0.5 h [11] was 95.6%, the Activity (A549 [12]) was “Active” and the inhibition (Tubulin (Sus scrofa)) was “Dose-dependent effect”. For the same compound, the IC50 (Tubulin) was 1650 nM, the Activity (A549 [13]) was 86.5% and the Activity (A549 [14]) was 0.09%. The Activity (A549 [15]) was “Active”, the IC50 (MDA-MB-231) was 15.5 nM and the Activity (A549 [16]) was 0.17%. The remaining at 3 h (in vitro) was 50.4%, the remaining at 2 h [17] was 66.1% and the Activity (A549 [18]) was 0.32%. It also gave an Activity (A549 [19]) of 2.28%, a half-life [20] of 2.69 h and an Activity (A549 [21]) of 82.83%. For the same compound, the Activity (A549 [22]) was 28.68%, the Activity (A549 [23]) was 19.15% and the Activity (A549 [24]) was 13.64%. For the same compound, the Activity (A549 [25]) was 3.25%, the IC50 (HCT-116) was 8.9 nM and the Activity (A549 [26]) was 0.28%.
